The record followed here is PubChem BioAssay.

The source made the active and inactive calls.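 The calls were made as follows, unless noted: active = a full or partial loss of lipid-probe fluorescence in the fish gall bladder, intestine or both, judged by eye; inactive = no fluorescence loss, or compound toxic to the fish.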

Assay [1] in a line: inhibitors of TNFa-induced NFkB p65 translocation, primary screen, imaging, HUVEC, MLSMR starter and 10KST1 sets (AID 438;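 active = inhibition above 20% together with a positive visual image hit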;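 also: compound added about 3h40 before a 20 min TNFalpha stimulation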;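 as to inhibition: signal is the nuclear over cytoplasmic p65 intensity ratio per well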). Conditions: HUVEC TNFa-induced p65 nuclear translocation; cell count: measured here: nuclei count (cytotoxicity indicator), at 2.08 µM; inhibition: at 2 µM, stronger effect = higher value, 0% TNFa-plus-vehicle, 100% no-TNFa wells.
Assay [2] is described as follows: inhibitors of E-selectin induction by TNFa, primary screen, imaging, HUVEC, immunofluorescence, MLSMR starter and 10KST1 sets (AID 487;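 active = visually confirmed hit in the image check and inhibition above 20%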;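 as to inhibition: signal is fraction of cell area covered by stained E-selectin grains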;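 as to nuclei count: 100% = median nuclei count of all wells on the same plate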). Conditions: HUVEC TNFalpha-induced E-selectin immunofluorescence imaging, at 2 µM; inhibition: stronger effect = higher value; nuclei count: measured here: cell number, toxicity.
Assay [3] can be described thus: DUSP6 inhibitors restoring Erk phosphorylation by chemical complementation, primary imaging in DUSP6-transfected HeLa (AID 609;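 active = compounds giving at least 50% inhibition in the cell-based MKP-3 phosphatase rescue imaging test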;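 as to inhibition: phospho-Erk level distribution per well compared with pooled transfected vehicle control wells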). Conditions: HeLa MKP-3 transfected, phospho-Erk imaging KS statistic, at 10 µM, cells stimulated with TPA for 15 min.
Assay [4] deals with Dual specificity protein phosphatase 6 (Homo sapiens) (UniProt Q16828). The description is as above. Conditions: HeLa MKP-3 transfected, phospho-Erk imaging KS statistic; at 10 µM; stronger effect = higher value; cells stimulated with TPA for 15 min.
Assay [5] addresses Voltage-gated potassium channel subunit beta-2 (Rattus norvegicus) (UniProt P62483). Kind of assay: KvBeta enzyme negative modulators, primary screen, biochemical, NADPH fluorescence (AID 622;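 active = fluorescence slope higher than the sample average by over 3 SD, cut at about -0.22 in these data, passing the limit was not always enough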;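 also: slope of raw intensity against log time taken from 70 to 1610 s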). Conditions: recombinant KvBeta, 4-cyanobenzaldehyde reduction, at 10 µM, stronger effect = higher value.
Assay [6] shares this target. Kind of assay: KvBeta positive modulators, primary screen, biochemical, NADPH fluorescence (AID 623;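 active = NADPH fluorescence slope more negative than the mean of all samples by about 3 SD, 99.7% confidence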;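 also: fluorescence intensity change per second fitted from 20 to 320 s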). Conditions: Recombinant KvBeta, NADPH fluorescence decrease slope, 10 min; at 10 µM; stronger effect = lower value.
For assay [7], the target named is Muscarinic acetylcholine receptor M4 (Homo sapiens) (UniProt P08173). Kind of assay: compounds altering M4/GIRK thallium flux, either direction, primary screen, M4 allosteric agonist project, cell-based, HEK293 M4/GIRK, BTC-AM (AID 625;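 active = fluorescence slope after compound addition differing from the mean of all tested samples at 99.7% confidence, mostly higher but some lower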;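 also: thallium influx through GIRK channels coupled to M4 in HEK293 cells with BTC-AM dye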). Conditions: at 10 µM, actives lie on both sides. Summed up:
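Material: M4/GIRK1/GIRK2 stable HEK293 cell line. Medium: pH 7.3 thallium assay buffer. Dosing: single compound concentration, 10 µM final. Schedule: 1 h dye loading, 2 min kinetic read. Measured by: kinetic fluorescence with BTC-AM dye. Read-out: post-addition slope, 15–24 s, of baseline-normalized fluorescence. Benchmarks: carbachol and DMSO controls.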

Assay [8] is described as follows: inhibitors of larval lipid processing in zebrafish, primary screen, whole organism, PED6 fluorescence, gall bladder and intestine (AID 686).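 Also: larvae 5 to 7 days old with five fish per well; signal comes from phospholipase A2 cleavage of quenched PED6 carried via bile; overnight exposure to compound and PED6 before scoring.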 Conditions: Zebrafish larvae PED6 lipid processing, fluorescence scoring; screened at 20 µM (by protocol). The gist of the method:
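System: live zebrafish larvae aged 5-7 days, whole organism; measure: graded gall bladder and intestinal fluorescence inhibition per well; incubation: overnight exposure; reagent: ingested quenched lipid PED6 at 100 nM; signal: By-eye fluorescence microscopy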

The nature of assay [9]: inhibitors of Chlamydomonas gravitaxis, primary screen, whole organism, Chlamydomonas reinhardtii, WT vs cilia-less mutant, absorbance, 96-well (AID 463189;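 active = inhibition at or above 50% relative to wild type and mutant plate controls; inactive = inhibition below 50%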;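 also: 0% = wild type cc124 cells in DMSO and 100% = ciliumless bld1 mutant cells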). The following applies: OD600 absorbance, 2 days, at 10 µM, stronger effect = higher value.
[10] abbreviates: measured here: cell density z-score.
The mark [11] stands for this setting: measured here: nuclear c-Myc green intensity z-score.
Setting [12] is: measured here: nuclear pErk red intensity z-score, stronger effect = higher value.

Muscarinic acetylcholine receptor M4 (Homo sapiens), sequence (P08173 whole entry, looked up): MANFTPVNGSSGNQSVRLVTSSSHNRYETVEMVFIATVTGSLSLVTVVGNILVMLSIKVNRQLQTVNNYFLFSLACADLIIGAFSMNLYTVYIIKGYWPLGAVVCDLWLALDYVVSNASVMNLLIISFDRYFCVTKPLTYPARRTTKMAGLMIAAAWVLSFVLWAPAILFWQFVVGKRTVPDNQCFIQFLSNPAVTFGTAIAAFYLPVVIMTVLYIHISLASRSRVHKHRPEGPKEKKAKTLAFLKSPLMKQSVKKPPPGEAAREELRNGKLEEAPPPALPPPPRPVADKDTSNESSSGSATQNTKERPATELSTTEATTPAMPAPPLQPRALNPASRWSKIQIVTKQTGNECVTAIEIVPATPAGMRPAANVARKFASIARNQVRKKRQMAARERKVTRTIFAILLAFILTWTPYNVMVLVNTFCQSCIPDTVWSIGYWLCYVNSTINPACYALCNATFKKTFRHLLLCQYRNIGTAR
Dual specificity protein phosphatase 6 (Homo sapiens), sequence (Q16828 whole entry, looked up): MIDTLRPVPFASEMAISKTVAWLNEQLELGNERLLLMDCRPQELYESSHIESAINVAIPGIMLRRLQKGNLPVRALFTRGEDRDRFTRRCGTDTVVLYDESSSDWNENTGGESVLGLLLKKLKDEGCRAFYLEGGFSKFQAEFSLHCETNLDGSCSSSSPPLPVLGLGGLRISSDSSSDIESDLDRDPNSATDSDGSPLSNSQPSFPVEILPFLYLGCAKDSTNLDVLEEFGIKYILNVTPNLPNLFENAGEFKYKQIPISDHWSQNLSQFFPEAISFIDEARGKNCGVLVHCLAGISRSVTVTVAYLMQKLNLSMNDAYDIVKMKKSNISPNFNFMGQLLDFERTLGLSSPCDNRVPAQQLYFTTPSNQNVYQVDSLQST
Voltage-gated potassium channel subunit beta-2 (Rattus norvegicus), sequence (P62483 whole entry, looked up): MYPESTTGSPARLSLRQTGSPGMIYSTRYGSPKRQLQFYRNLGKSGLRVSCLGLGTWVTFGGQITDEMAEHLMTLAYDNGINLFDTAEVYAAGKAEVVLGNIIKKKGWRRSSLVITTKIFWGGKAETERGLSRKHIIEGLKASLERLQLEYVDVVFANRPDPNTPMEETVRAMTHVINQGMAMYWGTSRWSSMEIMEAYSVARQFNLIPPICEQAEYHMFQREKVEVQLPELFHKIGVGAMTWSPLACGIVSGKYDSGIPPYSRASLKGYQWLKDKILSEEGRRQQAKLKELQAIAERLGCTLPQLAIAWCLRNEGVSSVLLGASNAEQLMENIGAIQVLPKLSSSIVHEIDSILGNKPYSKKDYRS

For `Cn1ccnc1C(O)c1ccc(OCc2ccccc2)cc1` (centres undefined), the cell count in assay [1] amounted to 473. In addition, the inhibition (usually the relative decrease from the control value, in per cent) in assay [1] was -1.1% (inactive); in assay [2], -18.4% (inactive); in [4], 7.42% (inactive); in assay [9], -11.2% (inactive). For the same compound, the nuclei count in assay [2] was 113%. In addition, the values for the z-score in assay [3] (setting [10]), in assay [3] (setting [11]) and in assay [3] (setting [12]) were -3.29, 1.73 and -0.207, respectively. In addition, the fluorescence slope was -0.487 (inactive) in assay [5] and 0.00541 (inactive) in [7]. Further, the NADPH fluorescence slope in [6] is -0.000123 (inactive). Also, the result in [8] was inactive.

For `C=CCc1cccc(/C=N/n2cnnc2)c1O`, the cell count in assay [1] stood at 534. Besides, the inhibition in assay [1] is -6.9% (inactive); in assay [2], -121% (inactive); in assay [4], 13.4% (inactive); in assay [9] it was -8.96% (inactive). Further, the nuclei count in [2] was 136%. For the same compound, the values for the z-score in assay [3] (setting [10]), in assay [3] (setting [11]) and in [3] (setting [12]) were -0.238, 0.5 and -0.321, respectively. For the same compound, the results for the fluorescence slope in assay [5] and in assay [7] were -0.446 (inactive) and 0.00478 (inactive), respectively. For the same compound, in [6], the NADPH fluorescence slope is -0.00012 (inactive). The outcome in [8] was inactive.

On to `O=C(Nc1ccccn1)c1ccc(=O)[nH]n1`, for which the cell count in assay [1] was determined as 634. For the same compound, the inhibition was 4.2% (inactive) in assay [1], -92.2% (inactive) in assay [2], 6.51% (inactive) in assay [4] and 20.6% (inactive) in assay [9]. The compound also had a nuclei count in assay [2] of 134%. For the same compound, the z-score in assay [3] (setting [10]) was 0.857; in assay [3] (setting [11]) it was -1.57; in assay [3] (setting [12]) it was -0.248. Besides, the fluorescence slope is -0.475 (inactive) in assay [5] and 0.00627 (inactive) in [7]. For the same compound, the NADPH fluorescence slope in assay [6] was -0.0002 (inactive). Besides, the compound was called inactive in [8].

As for `Cc1cc(=O)oc2c(CN3CCCCC3)c(O)c(Cl)cc12`, the cell count in [1] stood at 703. The inhibition in assay [1] is -7.3% (inactive); in assay [2] it was -40.4% (inactive); in [4], 7.83% (inactive); in [9], 15.8% (inactive). This compound also had a nuclei count in [2] of 146%. Moreover, the z-score in assay [3] (setting [10]) was 0.085; in assay [3] (setting [11]) it was 0.889; in assay [3] (setting [12]) it was -2.46. Further, the values for the fluorescence slope in assay [5] and in assay [7] were -0.0387 (inactive) and 0.0046 (inactive), respectively. The NADPH fluorescence slope in assay [6] was -0.000132 (inactive). Also, the call in [8] was inactive.

Turning to `N#CC1=C(N)OC2=C(C(=O)CCC2)[C@]12C(=O)N(CC(N)=O)c1ccccc12`, the cell count in assay [1] stood at 485. For the same compound, the inhibition in assay [1] is -9.7% (inactive); in assay [2], -41.1% (inactive); in [4] it was -7.28% (inactive); in [9], -0.197% (inactive). Moreover, the nuclei count in assay [2] worked out at 130%. For the same compound, the figures for the z-score in assay [3] (setting [10]), in assay [3] (setting [11]) and in [3] (setting [12]) were -0.751, 0.747 and -0.43, respectively. For the same compound, the fluorescence slope in assay [5] was -0.431 (inactive); in assay [7], 0.00487 (inactive). In addition, the NADPH fluorescence slope in assay [6] is -3e-05 (inactive). The compound was called inactive in assay [8].

For `O=C1c2ccccc2C(=O)N1CC1c2ccccc2CCN1C(=O)N1CCOCC1` (centres undefined), the cell count in assay [1] worked out at 775. The inhibition in assay [1] is -4.1% (inactive); in assay [2], -16.4% (inactive); in assay [4] it was 1.98% (inactive); in assay [9] it was -3.71% (inactive). In assay [2], this compound registered a nuclei count of 202%. The z-score in assay [3] (setting [10]) turned out to be 0.51; in [3] (setting [11]), 1.63; in assay [3] (setting [12]), 0.969. Besides, the fluorescence slope is -0.485 (inactive) in assay [5] and 0.0053 (inactive) in assay [7]. Also, the NADPH fluorescence slope in assay [6] is -4.9e-05 (inactive). In addition, the compound was classed as inactive in assay [8].

Turning to `CC(C)NCc1c(O)c(Br)cc2oc3c(c12)CCCC3`, in assay [1], the cell count was determined as 533. The inhibition in assay [1] was 9.9% (inactive); in assay [2] it was -3.5% (inactive); in assay [4], -7.67% (inactive); in assay [9], 53.2% (active). For the same compound, the nuclei count in [2] came to 99.8%. Besides, the z-score in [3] (setting [10]) was 0.0675; in assay [3] (setting [11]), -0.158; in [3] (setting [12]), -0.115. The fluorescence slope in assay [5] is -0.517 (inactive); in [7], 0.00361 (inactive). Further, the NADPH fluorescence slope in assay [6] is -1.1e-05 (inactive). In assay [8], the result was inactive.

In the case of `O=C1C2ON(c3ccccc3)C(c3cccnc3)C2C(=O)N1c1ccc(Cl)c(Cl)c1` (centres undefined), the cell count in assay [1] came out at 666. The inhibition in assay [1] is -5.7% (inactive); in assay [2], -61.8% (inactive); in assay [4] it was -5.62% (inactive); in assay [9], 11.2% (inactive). Further, the nuclei count in assay [2] worked out at 147%. The z-score in [3] (setting [10]) was -0.87; in assay [3] (setting [11]), 0.124; in [3] (setting [12]), -0.00603. Besides, the fluorescence slope is -0.479 (inactive) in assay [5] and 0.00562 (inactive) in [7]. Also, in assay [6], the NADPH fluorescence slope is -2.8e-05 (inactive). Moreover, the call in assay [8] was inactive.

On to `Cc1nc2c(o1)CCc1ccccc1C2N1CCN(C)CC1` (centres undefined), for which the cell count in [1] worked out at 557. Also, the inhibition in assay [1] was 1.3% (inactive); in assay [2] it was -37.3% (inactive); in [4], 17.8% (inactive); in assay [9], 29.5% (inactive). Besides, the nuclei count in assay [2] came to 103%. The z-score was 0.777 in assay [3] (setting [10]), -1.51 in [3] (setting [11]) and 1.56 in [3] (setting [12]). The fluorescence slope in assay [5] was -0.412 (inactive); in assay [7], 0.00552 (inactive). The NADPH fluorescence slope in [6] is -3.4e-05 (inactive). The outcome in assay [8] was inactive.

For `Cc1cc(SCCC(=O)O)nc2ccccc12`, the cell count in assay [1] amounted to 685. The inhibition was -18.8% (inactive) in assay [1], -36.7% (inactive) in assay [2], 5.95% (inactive) in assay [4] and -15.2% (inactive) in assay [9]. In assay [2], this compound registered a nuclei count of 201%. Besides, the z-score in assay [3] (setting [10]) is -0.264; in assay [3] (setting [11]), 0.626; in assay [3] (setting [12]) it was 0.219. The fluorescence slope in [5] is -0.488 (inactive); in assay [7] it was 0.00621 (inactive). Further, in assay [6], the NADPH fluorescence slope is -4.8e-05 (inactive). The outcome in assay [8] was inactive.

For `CC(NC(=O)Nc1ccc(O)cc1)(C(F)(F)F)C(F)(F)F`, in assay [1], the cell count was 709. The inhibition was -15.9% (inactive) in assay [1], -16.4% (inactive) in assay [2], -3.95% (inactive) in assay [4] and 0.534% (inactive) in assay [9]. Also, the nuclei count in assay [2] was 151%. Besides, the z-score in assay [3] (setting [10]) is -0.386; in [3] (setting [11]), 1.06; in assay [3] (setting [12]), 0.803. Also, the fluorescence slope in assay [5] was -0.461 (inactive); in assay [7], 0.00553 (inactive). Further, in [6], the NADPH fluorescence slope is -4.3e-05 (inactive). For the same compound, the outcome in assay [8] was inactive.

Regarding `CC1(C(=O)CSc2ncn[nH]2)CCC(=O)O1` (centres undefined), the cell count in assay [1] was 643. For the same compound, the inhibition is 19.2% (inactive) in assay [1], 21.4% (inactive) in [2], 7.21% (inactive) in [4] and 29.1% (inactive) in assay [9]. The compound also showed a nuclei count in [2] of 93.2%. Moreover, the results for the z-score in assay [3] (setting [10]), in assay [3] (setting [11]) and in assay [3] (setting [12]) were -1.6, 1.61 and 0.596, respectively. The fluorescence slope in assay [5] is -0.544 (inactive); in [7], 0.00624 (inactive). Moreover, in assay [6], the NADPH fluorescence slope is -5.7e-05 (inactive). For the same compound, the compound was classed as inactive in [8].

For the compound `CN(C)C(=O)COn1c(SCC(=O)N(C)C)nc2ccccc2c1=O`, the cell count in assay [1] was 739. The inhibition is 2% (inactive) in assay [1], -47.5% (inactive) in [2], 0.671% (inactive) in assay [4] and 0.936% (inactive) in assay [9]. In assay [2], this compound displayed a nuclei count of 191%. The z-score in assay [3] (setting [10]) is -0.833; in assay [3] (setting [11]) it was -0.176; in [3] (setting [12]) it was 1.1. Moreover, the fluorescence slope in assay [5] was -0.428 (inactive); in assay [7] it was 0.00719 (inactive). Moreover, the NADPH fluorescence slope in assay [6] was -3.4e-05 (inactive). In assay [8], the call was inactive.
